ChEMBL document CHEMBL5058577, “EUbOPEN Chemogenomics Library 2 (Multiplex)” (2022)

Tested on: Fibroblast
Test: Multiplex assay against human fibroblast
Format: toxicity, cell-based
Procedure, shortened: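 On a CQ1 microscope at 37°C and 5% CO2, live cells were imaged after compound addition. They had been stained at seeding with Hoechst33342, BioTracker Green Microtubule Cytoskeleton Dye, MitoTracker Red and Annexin V Alexa Fluor 680. CellPathfinder machine-learning gating assigned cells to Hoechst high-intensity objects or normal cells, normal cells to healthy, pyknosed or fragmented nuclei, and pyknosed cells to mitotic or apoptotic. Tubulin, mitochondrial-mass and membrane-permeability phenotypes are per cents of healthy-nucleus cells.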

[1] = 12 h, 1 µM, compound concentration 1 uM, replicate 1
[2] = 12 h, 1 µM, compound concentration 1 uM, replicate 2
[3] = 12 h, 10 µM, compound concentration 10 uM, replicate 1
[4] = 12 h, 10 µM, compound concentration 10 uM, replicate 2
[5] = 24 h, 1 µM, compound concentration 1 uM, replicate 1
[6] = 24 h, 1 µM, compound concentration 1 uM, replicate 2
[7] = 24 h, 10 µM, compound concentration 10 uM, replicate 1
[8] = 24 h, 10 µM, compound concentration 10 uM, replicate 2
[9] = 48 h, 1 µM, compound concentration 1 uM, replicate 1
[10] = 48 h, 1 µM, compound concentration 1 uM, replicate 2
[11] = 48 h, 10 µM, compound concentration 10 uM, replicate 1
[12] = 48 h, 10 µM, compound concentration 10 uM, replicate 2

## Cc1c(CC(=O)O)c2cccnc2n1Cc1ccc(S(C)(=O)=O)cc1C(F)(F)F [FEVIPIPRANT]
[1]
  Population Apoptotic (%): 44%
  Population Fragmented Nuclei (%): 22%
  Population Healthy Nuclei (%): 60%
  Population Hoechst High Intensity Objects (%): 3%
  Population Membrane Permeable-Phenotype (%): 1%
  Population Mitochondria Different-Phenotype (%): 3%
  Population Mitotic Cells (%): 55%
  Population Normal (%): 96%
  Population Pyknosed Nuclei (%): 18%
  Population Tubulin-Different-Phenotype (%): 20%
  Total Cell Count: 156
[2]
  Population Apoptotic (%): 25%
  Population Fragmented Nuclei (%): 33%
  Population Healthy Nuclei (%): 48%
  Population Membrane Permeable-Phenotype (%): 13%
  Population Mitochondria Different-Phenotype (%): 12%
  Population Mitotic Cells (%): 74%
  Population Pyknosed Nuclei (%): 17%
  Population Tubulin-Different-Phenotype (%): 56%
[3]
  Population Apoptotic (%): 34%
  Population Fragmented Nuclei (%): 10%
  Population Healthy Nuclei (%): 71%
  Population Hoechst High Intensity Objects (%): 3%
  Population Membrane Permeable-Phenotype (%): 1%
  Population Mitochondria Different-Phenotype (%): 4%
  Population Mitotic Cells (%): 65%
  Population Normal (%): 96%
  Population Pyknosed Nuclei (%): 17%
  Population Tubulin-Different-Phenotype (%): 25%
  Total Cell Count: 132
[4]
  Population Apoptotic (%): 22%
  Population Fragmented Nuclei (%): 21%
  Population Healthy Nuclei (%): 54%
  Population Hoechst High Intensity Objects (%): 5%
  Population Membrane Permeable-Phenotype (%): 9%
  Population Mitochondria Different-Phenotype (%): 6%
  Population Mitotic Cells (%): 77%
  Population Normal (%): 94%
  Population Pyknosed Nuclei (%): 23%
  Population Tubulin-Different-Phenotype (%): 55%
  Total Cell Count: 139
[5]
  Population Apoptotic (%): 55%
  Population Fragmented Nuclei (%): 14%
  Population Healthy Nuclei (%): 66%
  Population Hoechst High Intensity Objects (%): 3%
  Population Membrane Permeable-Phenotype (%): 1%
  Population Mitochondria Different-Phenotype (%): 5%
  Population Mitotic Cells (%): 44%
  Population Normal (%): 96%
  Population Pyknosed Nuclei (%): 19%
  Population Tubulin-Different-Phenotype (%): 23%
  Total Cell Count: 156
[6]
  Population Apoptotic (%): 52%
  Population Fragmented Nuclei (%): 35%
  Population Healthy Nuclei (%): 47%
  Population Membrane Permeable-Phenotype (%): 4%
  Population Mitochondria Different-Phenotype (%): 8%
  Population Mitotic Cells (%): 48%
  Population Pyknosed Nuclei (%): 17%
  Population Tubulin-Different-Phenotype (%): 50%
  Total Cell Count: 150
[7]
  Population Apoptotic (%): 57%
  Population Fragmented Nuclei (%): 16%
  Population Healthy Nuclei (%): 67%
  Population Hoechst High Intensity Objects (%): 1%
  Population Membrane Permeable-Phenotype (%): 1%
  Population Mitochondria Different-Phenotype (%): 2%
  Population Mitotic Cells (%): 42%
  Population Normal (%): 98%
  Population Pyknosed Nuclei (%): 16%
  Population Tubulin-Different-Phenotype (%): 24%
  Total Cell Count: 130
[8]
  Population Apoptotic (%): 31%
  Population Fragmented Nuclei (%): 22%
  Population Healthy Nuclei (%): 55%
  Population Hoechst High Intensity Objects (%): 7%
  Population Membrane Permeable-Phenotype (%): 5%
  Population Mitochondria Different-Phenotype (%): 5%
  Population Mitotic Cells (%): 68%
  Population Normal (%): 92%
  Population Pyknosed Nuclei (%): 21%
  Population Tubulin-Different-Phenotype (%): 52%
  Total Cell Count: 146
[9]
  Population Apoptotic (%): 65%
  Population Fragmented Nuclei (%): 16%
  Population Healthy Nuclei (%): 67%
  Population Hoechst High Intensity Objects (%): 5%
  Population Membrane Permeable-Phenotype (%): 0%
  Population Mitochondria Different-Phenotype (%): 4%
  Population Mitotic Cells (%): 35%
  Population Normal (%): 94%
  Population Pyknosed Nuclei (%): 16%
  Population Tubulin-Different-Phenotype (%): 16%
  Total Cell Count: 132
[10]
  Population Apoptotic (%): 63%
  Population Fragmented Nuclei (%): 39%
  Population Healthy Nuclei (%): 47%
  Population Hoechst High Intensity Objects (%): 6%
  Population Membrane Permeable-Phenotype (%): 4%
  Population Mitochondria Different-Phenotype (%): 8%
  Population Mitotic Cells (%): 36%
  Population Normal (%): 93%
  Population Pyknosed Nuclei (%): 12%
  Population Tubulin-Different-Phenotype (%): 47%
  Total Cell Count: 157
[11]
  Population Apoptotic (%): 73%
  Population Fragmented Nuclei (%): 22%
  Population Healthy Nuclei (%): 62%
  Population Hoechst High Intensity Objects (%): 2%
  Population Membrane Permeable-Phenotype (%): 0%
  Population Mitochondria Different-Phenotype (%): 3%
  Population Mitotic Cells (%): 26%
  Population Normal (%): 97%
  Population Pyknosed Nuclei (%): 14%
  Population Tubulin-Different-Phenotype (%): 29%
  Total Cell Count: 132
[12]
  Population Apoptotic (%): 58%
  Population Fragmented Nuclei (%): 32%
  Population Healthy Nuclei (%): 53%
  Population Membrane Permeable-Phenotype (%): 3%
  Population Mitochondria Different-Phenotype (%): 2%
  Population Mitotic Cells (%): 41%
  Population Tubulin-Different-Phenotype (%): 52%
  Total Cell Count: 171
